Results reported in ChEMBL document CHEMBL3745601 (Medchemcomm, 2015).

Columns and labels:
Adenosine receptor A2a [1] = target: T1, Adenosine receptor A2a (Homo sapiens, UniProt P29274); test: Displacement of [3H]2-[p(2-carboxyethyl)phenyl-ethylamino]-5'-N-ethylcarboxamido-adenosine from human adenosine A2A receptor stably expressed in HEK293 cell membrane at 10 uM by radioligand binding assay; assay type: cell membranes
Mus musculus [2] = test: Induction of mechano-allodynia in mouse chronic constriction injury model of neuropathic pain assessed as paw withdrawal threshold on contralateral side at 3 umol/kg, po; assay type: organism-based; settings: in vivo
Adenosine receptor A3 [3] = target: T2, Adenosine receptor A3 (Homo sapiens, UniProt P0DMS8); test: Displacement of [125I]N6-(4-amino-3-iodobenzyl)adenosine-5'-N-methyl-uronamide from human adenosine A3 receptor stably expressed in CHO cell membrane by radioligand binding assay; assay type: cell membranes
T2 sequence (P0DMS8 whole entry): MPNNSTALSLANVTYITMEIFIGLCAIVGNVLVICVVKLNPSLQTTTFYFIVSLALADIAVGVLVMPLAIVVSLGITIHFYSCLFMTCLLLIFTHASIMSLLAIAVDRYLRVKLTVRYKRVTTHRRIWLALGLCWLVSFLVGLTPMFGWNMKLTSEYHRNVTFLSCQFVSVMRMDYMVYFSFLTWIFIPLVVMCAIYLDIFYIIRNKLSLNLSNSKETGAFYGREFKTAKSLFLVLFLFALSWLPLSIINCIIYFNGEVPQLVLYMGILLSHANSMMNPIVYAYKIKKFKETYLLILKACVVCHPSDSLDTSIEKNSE

Mus musculus [4] = test: Antineuropathic pain activity in mouse chronic constriction injury model of neuropathic pain assessed as reversal of reduction in paw withdrawal threshold of ipsilateral hind paw at 3 umol/kg, po dosed on day 7 after sciatic nerve ligation and measured at 3 hrs; assay type: functional; design: scale not given: the % may be the effect or the level left
In short: (§1)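 Paw withdrawal threshold (g) measured at 1 h or 3 h after treatment, at day 7 (D7/BL) and at D0. % effect = [PWT at post-treatment time − PWT at D7/BL] / [PWT at D0 − PWT at D7/BL] × 100. Significance set at P<0.05. Procedures otherwise follow earlier work under IASP/NIH animal welfare guidelines.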

Mus musculus [5] = test: Antineuropathic pain activity in mouse chronic constriction injury model of neuropathic pain assessed as reversal of reduction in paw withdrawal threshold of ipsilateral hind paw at 3 umol/kg, po dosed on day 7 after sciatic nerve ligation and measured at 1 hrs; assay type: functional; in short: as §1
[6] = target: T3, Adenosine receptor A1 (Homo sapiens) (UniProt P30542); test: Displacement of [3H]N6-R-phenylisopropyladenosine from human adenosine A1 receptor stably expressed in CHO cell membrane at 10 uM by radioligand binding assay; assay type: cell membranes
T3 sequence (whole entry): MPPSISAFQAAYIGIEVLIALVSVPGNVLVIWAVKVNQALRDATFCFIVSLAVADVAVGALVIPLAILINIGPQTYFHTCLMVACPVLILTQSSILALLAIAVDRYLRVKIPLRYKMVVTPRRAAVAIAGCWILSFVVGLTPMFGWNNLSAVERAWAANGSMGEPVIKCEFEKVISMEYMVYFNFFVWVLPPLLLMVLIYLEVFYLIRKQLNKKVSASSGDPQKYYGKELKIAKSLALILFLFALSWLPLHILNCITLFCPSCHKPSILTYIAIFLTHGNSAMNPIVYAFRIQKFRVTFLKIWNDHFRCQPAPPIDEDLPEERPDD

Adenosine receptor A2a [7] = target: T1, Adenosine receptor A2a; test: Displacement of [3H]2-[p(2-carboxyethyl)phenyl-ethylamino]-5'-N-ethylcarboxamido-adenosine from human adenosine A2A receptor stably expressed in HEK293 cell membrane by radioligand binding assay; assay type: cell membranes
Homo sapiens = species on record: Homo sapiens; test: Selectivity ratio for human A3 adenosine receptor to human A2A adenosine receptor
PC-12 = test: Displacement of [3H]DTG from rat sigma 2 receptor in PC12 cells incubated for 2 hrs by liquid scintillation counting method; assay type: cell-based; settings: dose or concentration not given here
[8] = target: Translocator protein (Rattus norvegicus) (UniProt P16257); test: Displacement of [3H]flunitrazepam from rat brain benzodiazepine receptor TSPO incubated for […] by liquid scintillation counting method
Translocator protein (Rattus norvegicus), sequence (P16257 whole entry, looked up): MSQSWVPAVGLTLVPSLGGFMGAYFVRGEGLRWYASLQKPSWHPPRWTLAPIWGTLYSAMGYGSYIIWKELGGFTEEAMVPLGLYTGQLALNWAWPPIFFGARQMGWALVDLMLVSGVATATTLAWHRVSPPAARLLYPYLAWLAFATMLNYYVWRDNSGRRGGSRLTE

[9] = target: Histamine H2 receptor (Homo sapiens) (UniProt P25021); test: Displacement of [3H]tiotidine from H2 histamine receptor (unknown origin) expressed in cells at 10 uM incubated for […] by scintillation counting method; assay type: cell-based
Histamine H2 receptor (Homo sapiens), sequence (P25021 whole entry): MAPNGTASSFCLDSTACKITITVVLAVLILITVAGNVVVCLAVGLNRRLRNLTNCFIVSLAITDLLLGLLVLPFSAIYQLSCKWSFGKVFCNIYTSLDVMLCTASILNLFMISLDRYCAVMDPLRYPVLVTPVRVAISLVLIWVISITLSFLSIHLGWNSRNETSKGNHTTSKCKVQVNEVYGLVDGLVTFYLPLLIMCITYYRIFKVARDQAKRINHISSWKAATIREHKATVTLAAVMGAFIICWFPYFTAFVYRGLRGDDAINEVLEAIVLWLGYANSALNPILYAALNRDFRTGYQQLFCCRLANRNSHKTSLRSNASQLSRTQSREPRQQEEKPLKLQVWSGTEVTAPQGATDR

Adenosine receptor A3 [10] = target: T4, Adenosine receptor A3 (Mus musculus, UniProt Q61618); test: Displacement of [125I]N6-(4-amino-3-iodobenzyl)adenosine-5'-N-methyl-uronamide from mouse adenosine A3 receptor stably expressed in CHO cell membrane by radioligand binding assay; assay type: cell membranes
T4 sequence (Q61618 whole entry): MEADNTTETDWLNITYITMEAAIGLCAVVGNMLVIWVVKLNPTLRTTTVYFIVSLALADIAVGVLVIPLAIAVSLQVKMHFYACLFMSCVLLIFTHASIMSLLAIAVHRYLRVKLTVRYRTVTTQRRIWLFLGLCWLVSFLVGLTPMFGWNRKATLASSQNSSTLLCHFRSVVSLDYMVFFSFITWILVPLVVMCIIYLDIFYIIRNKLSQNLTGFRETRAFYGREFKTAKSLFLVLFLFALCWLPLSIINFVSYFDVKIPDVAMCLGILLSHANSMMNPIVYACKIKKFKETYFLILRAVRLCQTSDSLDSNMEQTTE

T1 sequence (P29274 whole entry): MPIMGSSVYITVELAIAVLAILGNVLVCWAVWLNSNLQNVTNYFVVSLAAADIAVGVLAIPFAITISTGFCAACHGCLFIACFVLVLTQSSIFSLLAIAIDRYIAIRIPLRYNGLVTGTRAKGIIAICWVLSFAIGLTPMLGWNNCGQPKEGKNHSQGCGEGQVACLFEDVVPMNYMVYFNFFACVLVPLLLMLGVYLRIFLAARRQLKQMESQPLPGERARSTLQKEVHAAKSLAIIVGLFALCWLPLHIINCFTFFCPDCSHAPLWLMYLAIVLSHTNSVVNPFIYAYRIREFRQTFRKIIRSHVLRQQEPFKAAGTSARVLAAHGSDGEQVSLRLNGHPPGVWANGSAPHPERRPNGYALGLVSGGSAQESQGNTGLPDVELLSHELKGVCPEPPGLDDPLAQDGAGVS

Compound | inhibition (Adenosine receptor A2a [1]) | Activity (Mus musculus [2]) | Ki (Adenosine receptor A3 [3]) | Activity (Mus musculus [4]) | Emax at 3 µmol/kg (Mus musculus [5]) | inhibition [6] | Ki (Adenosine receptor A2a [7]) | Selectivity ratio (Homo sapiens) | inhibition (PC-12) | inhibition [8] | inhibition [9] | Ki (Adenosine receptor A3 [10])
CNC(=O)[C@@]12C[C@@H]1[C@@H](n1cnc3c(NC)nc(-n4cc(-c5ccccc5Cl)nn4)nc31)[C@H](O)[C@@H]2O | 31% | Non-toxic | 0.95 nM | 7.9% | 69.1% |  |  |  |  |  |  | 
CNC(=O)[C@@]12C[C@@H]1[C@@H](n1cnc3c(NC)nc(-n4cc(-c5cc6ccccc6o5)nn4)nc31)[C@H](O)[C@@H]2O | 40% | Non-toxic | 1.25 nM | 22.3% | 74% | 12% |  |  |  |  |  | 
CNC(=O)[C@@]12C[C@@H]1[C@@H](n1cnc3c(NC4CCC4)nc(N=[N+]=[N-])nc31)[C@H](O)[C@@H]2O | 46% |  | 0.85 nM |  |  |  |  |  |  |  |  | 
CNC(=O)[C@@]12C[C@@H]1[C@@H](n1cnc3c(NCCc4ccccc4)nc(N=[N+]=[N-])nc31)[C@H](O)[C@@H]2O |  |  | 0.85 nM |  |  | 93% | 1110 nM |  |  |  |  | 
CNC(=O)[C@@]12CC1[C@@H](n1cnc3c(NC)nc(C#Cc4ccccc4)nc31)[C@H](O)[C@@H]2O (single isomer, unassigned) |  |  |  |  |  |  |  | > 3000 |  |  |  | 
CNC(=O)[C@@]12C[C@@H]1[C@@H](n1cnc3c(NC)nc(-n4cc(-c5ccc(Cl)s5)nn4)nc31)[C@H](O)[C@@H]2O | 34% | Non-toxic | 0.73 nM | 8.4% | 66.8% | 27% |  |  | 62% | 54% |  | 
CNC(=O)[C@@]12C[C@@H]1[C@@H](n1cnc3c(NC)nc(-n4cc(-c5ccc(F)c(F)c5)nn4)nc31)[C@H](O)[C@@H]2O | 39% | Non-toxic | 1.06 nM | 27% | 75.2% |  |  |  |  |  |  | 
CCNc1nc(N=[N+]=[N-])nc2c1ncn2[C@H]1[C@H](O)[C@H](O)[C@]2(C(=O)NC)C[C@H]12 | 11% |  | 0.69 nM |  |  |  |  |  |  |  |  | 
CNC(=O)[C@@]12C[C@@H]1[C@@H](n1cnc3c(NC)nc(-n4cc(-c5cnn(C)c5)nn4)nc31)[C@H](O)[C@@H]2O | 1% | Non-toxic | 2.16 nM | 19.1% | 82.5% | 2% |  |  |  |  |  | 
CCNc1nc(-n2cc(-c3ccc(Cl)s3)nn2)nc2c1ncn2[C@H]1[C@H](O)[C@H](O)[C@]2(C(=O)NC)C[C@H]12 | 32% | Non-toxic | 1.22 nM | 17.9% | 84.9% |  |  |  |  |  |  | 
CNC(=O)[C@@]12C[C@@H]1[C@@H](n1cnc3c(NCc4cccc(Cl)c4)nc(N=[N+]=[N-])nc31)[C@H](O)[C@@H]2O |  |  | 1.08 nM |  |  |  | 2770 nM |  |  |  |  | 
CNC(=O)[C@@]12C[C@@H]1[C@@H](n1cnc3c(NC)nc(-n4cc(-c5ccccn5)nn4)nc31)[C@H](O)[C@@H]2O | 26% | Non-toxic | 1.84 nM | 21.1% | 60.9% | 29% |  |  |  |  |  | 
CNC(=O)[C@@]12C[C@@H]1[C@@H](n1cnc3c(NC)nc(-n4cc(-c5ccco5)nn4)nc31)[C@H](O)[C@@H]2O | 51% | Non-toxic | 0.96 nM | 21.1% | 65.3% |  |  |  | 50% |  | 50% | 
CNC(=O)[C@@]12C[C@@H]1[C@@H](n1cnc3c(NCCc4ccccc4)nc(I)nc31)[C@H](O)[C@@H]2O | 42% |  | 0.91 nM |  |  | 68% |  |  |  |  |  | 
CNC(=O)[C@@]12C[C@@H]1[C@@H](n1cnc3c(NC4CCC4)nc(I)nc31)[C@H](O)[C@@H]2O |  |  | 1.53 nM |  |  |  | > 10000 nM |  |  |  |  | 
CNC(=O)[C@@]12C[C@@H]1[C@@H](n1cnc3c(NC)nc(-n4cc(-c5ncccn5)nn4)nc31)[C@H](O)[C@@H]2O | 27% | Non-toxic | 3.48 nM | 36.2% | 92.7% | 14% |  |  |  |  |  | 334 nM
CNC(=O)[C@@]12C[C@@H]1[C@@H](n1cnc3c(NCCc4ccccc4)nc(-n4cc(-c5ccc(Cl)s5)nn4)nc31)[C@H](O)[C@@H]2O |  | Non-toxic | 6.66 nM | 82.9% | 94.1% | 58% |  |  |  |  |  | 
CNC(=O)[C@@]12C[C@@H]1[C@@H](n1cnc3c(NC)nc(-n4cc(-c5ccc(Br)s5)nn4)nc31)[C@H](O)[C@@H]2O | 7% | Non-toxic | 0.58 nM | 13.5% | 69.1% |  |  |  |  |  |  | 
CCNc1nc(I)nc2c1ncn2[C@H]1[C@H](O)[C@H](O)[C@]2(C(=O)NC)C[C@H]12 | 11% |  | 1.22 nM |  |  |  |  |  |  |  |  | 
CNC(=O)[C@@]12C[C@@H]1[C@@H](n1cnc3c(NC)nc(-n4cc(-c5cnccn5)nn4)nc31)[C@H](O)[C@@H]2O | 8% | Non-toxic | 2.21 nM | 26.6% | 76.6% | 25% |  |  |  |  |  | 
CNC(=O)[C@@]12C[C@@H]1[C@@H](n1cnc3c(NC)nc(-n4cc(-c5ccccc5)nn4)nc31)[C@H](O)[C@@H]2O | 35% | Non-toxic | 0.96 nM | 27.5% | 77.4% |  |  |  |  |  |  | 
CNC(=O)[C@@]12C[C@@H]1[C@@H](n1cnc3c(NC4CCC4)nc(-n4cc(-c5ccc(Cl)s5)nn4)nc31)[C@H](O)[C@@H]2O |  | Non-toxic | 7.05 nM | 85.2% | 90.7% |  |  |  |  |  |  | 
CNC(=O)[C@@]12C[C@@H]1[C@@H](n1cnc3c(NC)nc(N=[N+]=[N-])nc31)[C@H](O)[C@@H]2O | 1% |  | 0.54 nM |  |  |  |  |  |  |  |  | 
